Screens: PubChem, Broad Institute
Compounds with a hit are over-represented: about 5.8% of the library has one in this group of screens.
T cruzi growth: T. cruzi intracellular proliferation inhibitors, primary screen, cell-based, beta-gal Tulahuen parasites, NIH3T3 host, luminescence | T. cruzi beta-gal in NIH3T3, GalScreen luminescence, 90 h | inhibition, % at 8.34 µM | 77,000 tested, 5.9% active;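 active = mean inhibition above about 93%, with at least 55% of replicates each passing it, limit read from the data, passing the limit was not always enough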
Pf Dd2 growth: P. falciparum Dd2 growth inhibitors, primary screen, SYBR Green fluorescence, single dose replicates; activity change, % at 10 µM; 72 h; hits give low values; 94,000 tested, 2.3% active; AID 1159554, 2015; in the data active = activity change below about -80%
IDH1 mut inh: inhibitors of IDH1 R132H reductase, primary screen, biochemical, plate reader, single point | Isocitrate dehydrogenase [NADP] cytoplasmic (Homo sapiens), O75874 | diaphorase/resazurin fluorescence, 60 min | inhibition, % at 10 µM | 70,000 tested, 0.18% active | AID 624101, 2012; in the data active = inhibition above about 34%;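 also: 0% = DMSO and 100% = no enzyme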
Target sequence (O75874 whole entry R132H): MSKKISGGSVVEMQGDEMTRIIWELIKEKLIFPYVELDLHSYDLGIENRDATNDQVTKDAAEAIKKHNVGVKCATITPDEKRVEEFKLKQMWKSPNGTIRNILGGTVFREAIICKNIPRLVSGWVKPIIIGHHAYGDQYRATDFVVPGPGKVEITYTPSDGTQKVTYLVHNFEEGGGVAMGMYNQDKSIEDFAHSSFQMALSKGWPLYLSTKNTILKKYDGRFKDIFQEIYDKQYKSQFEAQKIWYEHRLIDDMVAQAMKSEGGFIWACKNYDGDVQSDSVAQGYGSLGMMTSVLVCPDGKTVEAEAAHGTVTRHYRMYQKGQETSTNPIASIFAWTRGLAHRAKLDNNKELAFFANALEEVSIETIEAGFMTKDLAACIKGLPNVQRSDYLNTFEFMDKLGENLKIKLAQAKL
KDM4C inh: inhibitors of GASC-1 (KDM4C) histone demethylase, primary screen, biochemical, single concentration HTS; Lysine-specific demethylase 4C (Homo sapiens), Q9H3R0; GST-KDM4C 2-372, H3K9me3 peptide, LANCE TR-FRET; inhibition, % at 12.5 µM; 96,000 tested, 0.15% active;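 active = mean replicate inhibition above about 25%, with at least 55% of replicates also reaching it, limit read from the data, passing the limit was not always enough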
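Material: N-terminal GST-fused human GASC-1 (KDM4C) fragment, residues 2-372. Input: 10 nM enzyme. Incubation: enzyme reaction 30 min, then detection 60 min, both room temperature. Doses: one test concentration per compound. Read-out basis: inhibition from TR-FRET ratio decrease. Detection: LANCE TR-FRET, excitation 340 nm, emissions 618 and 671 nm.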
* = called active by the depositor; . = no result given; ! = not confirmed by another sample.

SMILES	T cruzi growth	Pf Dd2 growth	IDH1 mut inh	KDM4C inh
Cc1ccc(S(=O)(=O)N(C)C[C@@H]2OCCCC[C@H](C)Oc3ccc(NC(=O)Nc4ccccc4)cc3C(=O)N([C@@H](C)CO)C[C@H]2C)cc1	66.2	-91.6*	.	0.1
Cc1cc(OCC(=O)Nc2cccc3ncccc23)cc(C)c1Cl	.	.	-0.6	.
COc1ccc2c3c(n(C)c2c1)[C@@H](CO)NCC31CN(Cc2ccc(-c3ccccn3)cc2)C1	.	-89.2*	.	-0.8
C[C@@H]1CN([C@H](C)CO)C(=O)c2c(c3ccccc3n2C)-c2ccccc2CO[C@H]1CN(C)Cc1ccc(Cl)c(Cl)c1	.	-88.7*	.	-18.4
COc1ccc(CN(C)C[C@@H]2Oc3c(NC(=O)c4ccc(-c5nccs5)cc4)cccc3C(=O)N([C@H](C)CO)C[C@H]2C)cc1	16.4	-84.4*	.	-1.3
Cc1ccc(S(=O)(=O)N(C)C[C@H]2OCCCC[C@H](C)Oc3ccc(NS(=O)(=O)c4cccs4)cc3C(=O)N([C@@H](C)CO)C[C@H]2C)cc1	58.3	-85.0*	.	1.2
C[C@H]1CN([C@@H](C)CO)C(=O)CCCn2cc(nn2)CO[C@@H]1CN(C)Cc1ccc(Cl)c(Cl)c1	-65.1	20.2	-1.4	0.4
C[C@H]1CN([C@@H](C)CO)S(=O)(=O)c2ccc(C#Cc3cccnc3)cc2O[C@@H]1CN(C)C	10.5	-28.9	4.5	-1.4
O=C(Nc1ccccc1)N1CCCCN2[C@@H](CO)[C@@H](c3ccc(-c4ccccc4)cc3)[C@@H]2C1	94.9	-77.7	.	-0.2
C[C@@H]1CN([C@@H](C)CO)C(=O)c2cccc(NS(=O)(=O)c3cn(C)cn3)c2O[C@@H]1CN(C)CC1CC1	8.0	17.7	0.6	-1.0
COc1ccc(CN(C)C[C@@H]2Oc3c(NC(=O)c4ccc(-c5nccs5)cc4)cccc3C(=O)N([C@@H](C)CO)C[C@H]2C)cc1	8.4	-89.7*	-3.1	.
COc1ccccc1C#Cc1ccc2c(c1)[C@H]1[C@H](CCN1C(=O)c1ccc(F)cc1)[C@@H](CO)N2	.	-65.0	.	-3.2
COc1ccc2c3c(n(C)c2c1)[C@@H](CO)N(C(=O)C1CCC1)CC31CCN(C(=O)CN(C)C)CC1	.	-64.5	.	0.7
COc1ccccc1C#Cc1ccc2c(c1)O[C@H](CN(C)Cc1cncnc1)[C@@H](C)CN([C@H](C)CO)S2(=O)=O	92.0	-45.0	.	0.5
O=C(c1ccc(F)cc1)N1CC(=O)N2[C@H](CO)[C@H](c3ccc(C#Cc4ccc(F)cc4)cc3)[C@H]2C1	.	-90.8*	.	0.5
COc1ccc(NC(=O)Nc2ccc3c(c2)C(=O)N([C@H](C)CO)C[C@H](C)[C@H](CN(C)Cc2ccc(C(=O)Nc4ccccc4N)cc2)OCCCC[C@@H](C)O3)cc1	.	-87.1*	0.1	2.3
Cc1ccc(-c2ccc([C@@H]3[C@@H](CO)N4C(=O)CN(C(=O)Nc5cccc(F)c5)C[C@@H]34)cc2)cc1	.	-41.5	.	-2.1
C[C@@H]1CN([C@@H](C)CO)C(=O)c2c(c3ccccc3n2C)-c2ccccc2CO[C@H]1CN(C)S(C)(=O)=O	20.8	5.9	.	0.5
COc1ccc(NC(=O)N2CC(=O)N3[C@@H](CO)[C@H](c4ccc(C#CCC5CCCC5)cc4)[C@@H]3C2)cc1	.	-90.4*	.	-2.7
C/C=C/c1ccc2c(c1)O[C@@H](CN(C)CCC)[C@@H](C)CN([C@H](C)CO)S2(=O)=O	-25.4	-10.8	52.8*	37.9*
Cc1ccc(S(=O)(=O)N(C)C[C@@H]2OCCCC[C@H](C)Oc3ccc(NC(=O)C4CCCCC4)cc3C(=O)N([C@@H](C)CO)C[C@H]2C)cc1	74.5	-84.6*	.	-0.9
C[C@@H]1CN([C@H](C)CO)C(=O)c2cc(NC(=O)NC3CCCCC3)ccc2O[C@@H](C)CCCCO[C@@H]1CN(C)C(=O)Nc1ccc(F)cc1	.	-88.0*	-1.9	-1.9
Cc1c(Br)c([N+](=O)[O-])nn1CC(=O)Nc1cccc(C(F)(F)F)c1	.	.	-0.1	.
Cc1ccc(S(=O)(=O)NC(C(=O)Oc2cc3oc(=O)cc(-c4ccccc4)c3cc2Cl)C(C)C)cc1 (configuration not stated)	.	.	0.2	.
Cc1ccc(S(=O)(=O)N2C[C@H](O)COC[C@H]3O[C@H](CC(=O)NCc4ccc(Cl)c(Cl)c4)CC[C@@H]32)cc1	89.8	10.9	.	-0.3
SMILES	T cruzi growth	Pf Dd2 growth	IDH1 mut inh	KDM4C inh
CN(C)C(=O)c1cccc(-c2ccc([C@@H]3[C@@H](C#N)N(C(=O)C4CCC4)[C@@H]3CO)cc2)c1	89.1	30.8	.	-3.0
C[C@@H]1CN([C@@H](C)CO)C(=O)c2cc(NC(=O)C3CCCCC3)ccc2O[C@@H]1CN(C)Cc1ccc(C(=O)Nc2ccccc2N)cc1	74.7	-88.5*	.	-2.5
C[C@@H]1CCCCO[C@@H](CN(C)Cc2ccc(C(=O)O)cc2)[C@@H](C)CN([C@H](C)CO)C(=O)c2cc(NC(=O)C3CCCCC3)ccc2O1	-17.1	22.8	3.2	0.7
CN(C)C(=O)C[C@@H]1C[C@@H]2c3cc(NC(=O)Nc4ccccc4F)ccc3O[C@@H]2[C@@H](CO)O1	3.2	12.5	38.5*	36.2*
C[C@@H]1CCCCO[C@@H](CN(C)C(=O)Nc2cccc3ccccc23)[C@H](C)CN([C@@H](C)CO)C(=O)c2cc(NC(=O)c3ccncc3)ccc2O1	31.5	-73.4	0.2	-1.5
C[C@H]1CN([C@@H](C)CO)C(=O)c2cccc(NC(=O)C3CC3)c2O[C@@H]1CN(C)Cc1ccc(C(=O)Nc2ccccc2N)cc1	91.1	-53.6	0.4	0.6
CC(C)NC(=O)Nc1ccc2c(c1)C(=O)N(C)[C@H]1CC[C@H](CC(=O)Nc3ccccc3)O[C@H]1CO2	0.6	-97.8*	.	-2.0
Cc1ccc(S(=O)(=O)N(C)C[C@H]2OCCCC[C@H](C)Oc3ccc(NC(=O)C4CCCCC4)cc3C(=O)N([C@@H](C)CO)C[C@@H]2C)cc1	25.7	-82.2*	1.2	-1.2
CC(=O)Nc1ccc(-c2nnc(SCC(=O)Nc3cc(Cl)cc(Cl)c3)n2C)cc1	.	.	0.1	.
COc1ccc(NC(=O)N(C)C[C@H]2Oc3c(NC(=O)Nc4ccc5c(c4)OCO5)cccc3C(=O)N([C@@H](C)CO)C[C@H]2C)cc1	-2.1	-85.7*	.	-2.6
COc1ccc2c3c([nH]c2c1)[C@H](CO)N(Cc1cccc(F)c1)CC31CCN(C(C)=O)CC1	.	-82.8*	.	-0.4
COc1ccc(S(=O)(=O)Nc2ccc3c(c2)CC(=O)N([C@H](C)CO)C[C@H](C)[C@@H](CN(C)S(=O)(=O)c2ccc(F)cc2)O3)cc1	8.9	-50.1	-3.5	27.1*
COc1cccc(S(=O)(=O)Nc2ccc3c(c2)[C@@H]2C[C@H](CC(=O)NCc4ccc(Cl)cc4)O[C@@H](CO)[C@@H]2O3)c1	66.4	-82.1*	-0.1	-3.2
C[C@@H]1CN([C@H](C)CO)C(=O)c2cc(NC(=O)C3CCCCC3)ccc2O[C@@H](C)CCCCO[C@@H]1CN(C)S(=O)(=O)c1ccccc1	59.3	-81.9*	.	0.5
C[C@@H]1CN([C@@H](C)CO)C(=O)Cc2cc(NC(=O)Cc3cn(C)c4ccccc34)ccc2O[C@H]1CN(C)Cc1ccc(Cl)c(Cl)c1	94.6	-81.7*	-0.2	-2.0
C[C@@H]1CN([C@@H](C)CO)C(=O)Cc2cc(NC(=O)Nc3ccc4c(c3)OCO4)ccc2O[C@@H]1CN(C)CC1CC1	-40.3	-88.2*	1.7	0.3
